Source: PubChem
Ecoli rRNA inh: inhibits bacterial ribosomal RNA function over humanized ribosomes | AID 720706 | GFP signal change (wild-type ribosome), % (test concentration not listed) | E. coli WT GFP vs humanized-ribosome RFP mutants, fluorescence, 24 h; stronger effect = lower value; DMSO median 0, no signal -100 | 350,000 compounds, 1.6% hits;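 active means significant combined selectivity score with lowered wild-type GFP, culture density cut under 30%, mutant RFP and density less affected; inactive means any of these conditions unmet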
MLL AF4-AF9 inh: MLL-AF4/AF9 protein interaction inhibition | 350,000 compounds, 0.47% hits | inhibition, % at 10 µM | AlphaScreen, biotin-AF4 peptide binding to FLAG-AF9 | P42568;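 active means every replicate reaching a set inhibition limit, whatever the replicate mean, cut at about 25% in these data; inconclusive means mean inhibition reaches that limit but some replicates miss it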;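 further: 0% = plate neutral control median and 100% = total signal loss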
Target sequence (P42568 whole entry, looked up): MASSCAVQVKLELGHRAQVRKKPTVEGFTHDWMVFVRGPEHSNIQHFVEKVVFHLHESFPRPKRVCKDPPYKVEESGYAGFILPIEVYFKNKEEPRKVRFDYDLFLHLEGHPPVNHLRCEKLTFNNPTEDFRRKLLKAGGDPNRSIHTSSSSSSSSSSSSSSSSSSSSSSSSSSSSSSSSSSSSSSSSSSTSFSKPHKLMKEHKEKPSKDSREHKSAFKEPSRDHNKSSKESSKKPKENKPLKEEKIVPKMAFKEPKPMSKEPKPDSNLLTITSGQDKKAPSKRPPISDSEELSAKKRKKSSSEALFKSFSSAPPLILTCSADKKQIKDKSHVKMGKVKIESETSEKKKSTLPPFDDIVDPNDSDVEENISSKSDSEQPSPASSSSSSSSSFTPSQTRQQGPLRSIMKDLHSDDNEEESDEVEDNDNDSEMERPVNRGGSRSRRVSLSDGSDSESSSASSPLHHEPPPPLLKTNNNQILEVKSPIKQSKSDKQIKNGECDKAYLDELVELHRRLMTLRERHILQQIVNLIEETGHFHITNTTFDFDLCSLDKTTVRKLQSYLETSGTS
S100A4 inh HTS: S100A4-myosin IIA interaction inhibition | S100A4/TAMRA-MyoIIA peptide fluorescence polarization | inhibition, % at 10.7 µM | 360,000 compounds, 0.14% hits | AID 652163;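 active means mean inhibition of at least 70% across replicates, with every replicate also reaching that level; inconclusive means mean inhibition reaches 70% but some replicates fall short; inactive means mean inhibition below 70%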
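Test system – S100A4 monomer (human) · Compound – single-point compound testing · Schedule – 5 min incubation before reading · Probe or stimulus – TAMRA-labelled myosin IIA heavy-chain peptide probe, 5 nM · Benchmarks – neutral control DMSO, positive control TFP · Medium – Calcium-containing HEPES buffer, pH 7.2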
Cneo AK release: causes C. neoformans cell lysis; adenylate kinase release luminescence, 4 h; normalised: neutral wells 0, clomiphene wells 100; lysis activity, % at 15 µM; 360,000 compounds, 0.2% hits;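 active means mean lysis activity across replicates of at least 80%, whatever share of replicates individually reach that level; inactive means mean lysis activity below 80%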
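Test system: log-phase Cryptococcus neoformans yeast cells. Input: 5 × 10^6 yeast cells/mL. Medium: fresh YPD growth medium. Doses: single dose. Incubation: static 4 h at 37 °C with compound, 1 h detection. Measured by: luminescent adenylate kinase detection reagent. Read-out: signal increase indicating cell lysis. Benchmarks: Clomiphene.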
PfHsp90 set2: reduces growth (ATP signal) of yeast expressing P. falciparum Hsp90 | S. cerevisiae expressing PfHsp90, BacTiter-Glo ATP, 48 h; yeast lacking PDR1 and PDR3 efflux regulators | inhibition, % at 9.4 µM | 310,000 compounds, 0.32% hits;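 active means every replicate shows inhibition above about 80%, whatever the replicate mean, limit read from the data; inconclusive means mean inhibition reaches the set limit but some replicate falls short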;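 further: 0% = DMSO neutral controls and 100% = 20 µM radicicol positive controls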
DENV2 CPE: DENV2-induced cell death inhibition | DENV2-infected cells, cytopathic effect rescue, plate reader | CPE inhibition, % at 9.99 µM | 350,000 compounds, 1.7% hits; in the data active means CPE inhibition above about 20%, passing the limit was not always enough; inconclusive means no clear call, values can overlap the other calls; tested in BHK-21 cells;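 further: 0% = median of neutral control wells and 100% = median of positive control wells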
AID977621: wild-type E. coli growth inhibition versus H69 humanized strain – H69 mutant RFP, wild-type GFP, cherry-pick, dose response; fluorescence, 24 h; shares compounds with Ecoli rRNA inh; AID 977621; activity change, negative = inhibition at 50 µM; 1,900 tested, under 10 active;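 active means Wild-type ribosome reporter drop at least double the humanized mutant ribosome reporter drop, growth loss under a set limit; inconclusive means no clear call, values can overlap the other calls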;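 further: wild-type GFP and H69 mutant RFP strains grown together 50/50 in each well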
AID977628: E. coli growth inhibition, wild-type GFP versus h24 humanized RFP strain, dose response, h24 mutant RFP vs wild-type GFP, cherry-pick. shares compounds with Ecoli rRNA inh. E. coli WT GFP strain growth, fluorescence, 24 h. activity change, negative = inhibition at 50 µM. 1,900 tested, under 10 active. AID 977628;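 active means compound lowering the normal-ribosome reporter at least twice as much as the humanized-ribosome reporter, growth loss under a set limit; inconclusive means no clear call, values can overlap the other calls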;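 further: wild-type GFP and h24 humanized RFP strains co-cultured 1 to 1 per well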
The depositor's hits bear a star; ? = inconclusive; . = not tested or not shown; ! = not confirmed by another sample. Most compounds without a hit are left out; they make up all but 3.2% or so of the library.

SMILES	Ecoli rRNA inh	MLL AF4-AF9 inh	S100A4 inh HTS	Cneo AK release	PfHsp90 set2	DENV2 CPE	AID977621	AID977628
C[C@@H]1CN([C@@H](C)CO)C(=O)Cc2cc(NC(=O)Nc3cccc4ccccc34)ccc2O[C@@H]1CN(C)C(=O)NC1CCCCC1	-5	-25	-5	-6	.	13	.	.
COc1ccc(NC(=O)C(C2CC2)n2c(=O)c(-c3cc4ccccc4[nH]3)nc3ccccc32)cc1 (stereo not drawn)	6	.	-5	.	.	1	.	.
COc1ccc(-c2ccccc2)cc1NC(=O)c1ccncc1	-31*	3	-5	.	-1	11	-21	.
CC1(C(=O)NS(=O)(=O)c2cccc(Cl)c2)CCN1C(=O)C1(c2ccc(Cl)cc2)CCC1 (stereo not drawn)	-16*	-3	-16	-1	.	-10	-15	.
C[C@@H]1CN([C@H](C)CO)C(=O)c2c(c3ccccc3n2C)-c2ccccc2CO[C@@H]1CN(C)C(=O)CCN(C)C	-19*!	16	6	.	.	3	.	-3.8
O=C(N[C@@H]1CC[C@@H](CCNC(=O)C2CCC2)O[C@@H]1CO)c1ccccn1	2	0	8	-1	.	1	.	.
CO[C@H]1CN(C)C(=O)c2ccc(NC(=O)c3cnccn3)cc2OC[C@@H](C)NC[C@@H]1C	4	.	.	.	.	.	.	.
C[C@@H]1CCCCO[C@H](CN(C)C(=O)CCCN(C)C)[C@H](C)CN([C@H](C)CO)C(=O)c2cc(NC(=O)Nc3cccc4ccccc34)ccc2O1	2	-2	23	0	.	-2	.	?
C[C@H](CO)N1C[C@H](C)[C@H](CN(C)S(=O)(=O)c2ccc(F)cc2)Oc2c(NS(=O)(=O)c3ccc(F)cc3)cccc2C1=O	-8	1	35	-5	.	-3	.	.
Cc1noc(C)c1NC(=O)N(C)C[C@@H]1OCCCC[C@@H](C)Oc2ccc(NC(=O)NC(C)C)cc2C(=O)N([C@H](C)CO)C[C@H]1C	3	-2	-5	.	.	-7	.	.
O=c1c2cc(Br)ccc2[nH]c(=S)n1Cc1ccccc1	-36*	-1	-1	33	-24	0	-6.2	.
COc1cccc(NC(=O)N(C)C[C@H]2Oc3cc(/C=C/c4ccccc4)ccc3S(=O)(=O)N([C@@H](C)CO)C[C@H]2C)c1	-3	-3	5	-28	.	-11	.	.
COc1ccc(-c2cnc3c(c2)C(=O)N([C@@H](C)CO)C[C@H](C)[C@H](CN(C)C(=O)Cc2ccccn2)O3)cc1	6	0	-2	-1	.	-6	.	.
O=C(CSc1nnc(COc2cccc3cccnc23)o1)c1ccc(F)cc1	-25*	-12	4	0	2	-2	2.1	-6.4
Cc1ccc(C)c(N2CCN(C(=O)CCS(=O)(=O)c3ccc4c(c3)oc(=O)n4C)CC2)c1	-19*	3	3	-1	-9	-9	-8.6	-4.9
O=C(CN1CCN(S(=O)(=O)c2ccc(Cl)cc2)CC1)Nc1ccc2c(c1)CCC2	-21*	0	4	6	-7	.	-0.47	?
C[C@H]1CCCCO[C@@H](CN(C)S(=O)(=O)c2ccccc2)[C@@H](C)CN([C@@H](C)CO)C(=O)c2cc(NC(=O)Cc3ccccc3)ccc2O1	-4	1	-6	-3	.	-3	.	.
COc1ccc(Cc2nnc(Nc3ccc(C)cc3)o2)cc1OC	-19*	5	-4	-7	9	-1	.	-14
O=C(c1cccc(F)c1)N1CC2(C1)[C@@H](c1ccccc1)[C@H](CO)N2C(=O)C1CCC1	-1	0	13	.	.	3	.	.
Cc1noc(C)c1S(=O)(=O)Nc1cccc2c1O[C@H](CN(C)C)[C@H](C)CN([C@H](C)CO)C2=O	5	-1	7	1	.	0	.	.
O=C(c1ccccc1)c1ccc2nc(-c3ccc(NC(=O)c4ccccc4Br)cc3)[nH]c2c1	-17*	.	8	2	4	.	.	-13
O=C1/C(=C/c2cccnc2)CC/C1=C\c1cccnc1	-2	-35	-16	-4	4	3	.	.
